# Measurements from ChEMBL document CHEMBL1240425, “Design and synthesis of chloroquine analogs with anti-breast cancer property” (Eur J Med Chem, 2010).
# Tests used:
# [1] = test system: MCF7; assay: Antiproliferative activity against human p53+/- MCF7 cells after 48 hrs by SRB assay; format: functional; conditions: MCF7, 48 h
# Outline: (§1)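 Cells (5000–10,000/well) preincubated 24 h at 37 °C, 5% CO2; MCF10A kept in mammary epithelial basal medium with MEGM supplements. Seven concentrations from 2–10-fold serial dilutions, with ≤0.1% DMSO vehicle control, were given for 48 h. Cells were TCA-fixed (10% final), then stained with 0.4% SRB. Dye was solubilized in 10 mM Tris base and read at 515–564 nm. GI50 came from variable-slope sigmoidal fits, triplicates, ≥2 experiments.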
# [2] = test system: MDA-MB-231; assay: Antiproliferative activity against human p53, pRB mutant and estrogen receptor deficient MDA-MB-231 cells after 48 hrs by SRB assay; format: functional; conditions: MDA-MB-231, 48 h; outline: as §1
# [3] = Antiproliferative activity against human MCF10A cells after 48 hrs by SRB assay; format: cell-based, MCF-10A; outline: as §1
# [4] = test system: MDA-MB-231; assay: Ratio of GI50 for human MCF10A cells to GI50 for human p53, pRB mutant and estrogen receptor deficient MDA-MB-231 cells
# [5] = test system: MDA-MB-231; assay: Ratio of compound GI50 to cisplatin GI50 for human p53, pRB mutant and estrogen receptor deficient MDA-MB-231 cells after 48 hrs by SRB assay; format: functional
# [6] = test system: MCF7; assay: Ratio of GI50 for human MCF10A cells to GI50 for human p53+/- MCF7 cells
# [7] = test system: MCF7; assay: Ratio of compound GI50 to cisplatin GI50 for human p53+/- MCF7 cells after 48 hrs by SRB assay; format: functional
Structure (SMILES),GI50 [1] [µM],GI50 [2] [µM],GI50 at 48 h [3] [µM],RatioGI50 [4],RatioGI50 [5],RatioGI50 [6],RatioGI50 [7]
Clc1ccc2c(NCCCN3CCCC3)ccnc2c1,21.4,29.8,45.8,,,,
Clc1ccc2c(NCCCN3CCOCC3)ccnc2c1,17.2,40.2,86.5,,,,
CN1CCN(CCCNc2ccnc3cc(Cl)ccc23)CC1,17.1,19.1,16.7,,,,
Clc1ccc2c(NCCCN3CCN(c4ccccc4)CC3)ccnc2c1,12.8,15.9,12.6,,,,
Clc1ccc2c(NCCCN3CCN(c4ccnc5cc(Cl)ccc45)CC3)ccnc2c1,5.42,7.52,8.72,,,,
FC(F)(F)c1ccc2c(N3CCN(CCCNc4ccnc5cc(Cl)ccc45)CC3)ccnc2c1,4.99,6.33,12.9,2.03,3.7,2.58,5.16
O=C1C(=O)N(CCCNc2ccnc3cc(Cl)ccc23)c2ccccc21,23.5,47.6,35.9,,,,
O=C1C(=O)N(CCCNc2ccnc3cc(Cl)ccc23)c2cccc(Cl)c21,46.7,55.6,84.8,,,,
O=C1C(=O)N(CCCNc2ccnc3cc(Cl)ccc23)c2cccc(Br)c21,6.57,16.8,20.8,,,,
O=C1C(=O)N(CCCNc2ccnc3cc(Cl)ccc23)c2cc(Cl)ccc21,7.36,15.8,6.88,,,,
O=C1C(=O)N(CCCNc2ccnc3cc(Cl)ccc23)c2cc(Br)ccc21,16.6,35,19.9,,,,
FC(F)(F)c1ccc2c(NCCCN3CCCC3)ccnc2c1,36.8,70.4,58.6,,,,
FC(F)(F)c1ccc2c(NCCCN3CCCCC3)ccnc2c1,32.6,38.6,48.8,,,,
FC(F)(F)c1ccc2c(NCCCN3CCOCC3)ccnc2c1,38.8,79.8,26.5,,,,
CN1CCN(CCCNc2ccnc3cc(C(F)(F)F)ccc23)CC1,30.8,43.3,51.7,,,,
FC(F)(F)c1ccc2c(NCCCN3CCN(c4ccccc4)CC3)ccnc2c1,8.75,9.9,19.8,,,,
FC(F)(F)c1ccc2c(NCCCN3CCN(c4ccnc5cc(Cl)ccc45)CC3)ccnc2c1,4.6,4.31,8.84,2.05,,1.92,
FC(F)(F)c1ccc2c(NCCCN3CCN(c4ccnc5cc(C(F)(F)F)ccc45)CC3)ccnc2c1,17.2,25.7,30,,,,
O=C1C(=O)N(CCCNc2ccnc3cc(C(F)(F)F)ccc23)c2ccccc21,45.3,54.1,46.8,,,,
O=C1C(=O)N(CCCNc2ccnc3cc(C(F)(F)F)ccc23)c2cccc(Cl)c21,18.8,50.2,20.2,,,,
O=C1C(=O)N(CCCNc2ccnc3cc(C(F)(F)F)ccc23)c2cccc(Br)c21,34.4,49.4,33.7,,,,
O=C1C(=O)N(CCCNc2ccnc3cc(C(F)(F)F)ccc23)c2cc(Cl)ccc21,14.3,17.4,25.2,,,,
O=C1C(=O)N(CCCNc2ccnc3cc(C(F)(F)F)ccc23)c2cc(Br)ccc21,7.98,18.9,14.6,,,,
CCN(CC)CCCNc1ccnc2cc(Cl)ccc12,17.9,27.8,65.3,,,,
Clc1ccc2c(NCCCN3CCCCC3)ccnc2c1,17.7,38,47.8,,,,
CCN(CC)CCCNc1ccnc2cc(C(F)(F)F)ccc12,20.6,57.1,45.8,,,,
CCN(CC)CCCC(C)Nc1ccnc2cc(Cl)ccc12 (stereo not given) [CHLOROQUINE],,,81.3,,,,
